We go through 24 compounds from article PMC11333997 (RSC Advances, 2024).

One assay addresses EGFR (Homo sapiens, UniProt P00533). In words: In vitro EGFR kinase inhibition assay. The assay is classed as biochemical.
The subject of the next assay is HCT-116 cells. As to the kind of experiment: Flow cytometry cell cycle analysis. The format is cell-based, human. The method in brief:
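HCT-116 cells exposed to the test compound for 24 h, with DMSO as control. Cells were stained with propidium iodide, and DNA ploidy was analysed on a FACSCalibur flow cytometer. The percentage of cells in G0–G1, S and G2-M phases was reported.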

In the next assay the target is VEGFR-2 (Homo sapiens, UniProt P35968). In words: biochemical.
VEGFR-2, sequence (P35968 20-1356): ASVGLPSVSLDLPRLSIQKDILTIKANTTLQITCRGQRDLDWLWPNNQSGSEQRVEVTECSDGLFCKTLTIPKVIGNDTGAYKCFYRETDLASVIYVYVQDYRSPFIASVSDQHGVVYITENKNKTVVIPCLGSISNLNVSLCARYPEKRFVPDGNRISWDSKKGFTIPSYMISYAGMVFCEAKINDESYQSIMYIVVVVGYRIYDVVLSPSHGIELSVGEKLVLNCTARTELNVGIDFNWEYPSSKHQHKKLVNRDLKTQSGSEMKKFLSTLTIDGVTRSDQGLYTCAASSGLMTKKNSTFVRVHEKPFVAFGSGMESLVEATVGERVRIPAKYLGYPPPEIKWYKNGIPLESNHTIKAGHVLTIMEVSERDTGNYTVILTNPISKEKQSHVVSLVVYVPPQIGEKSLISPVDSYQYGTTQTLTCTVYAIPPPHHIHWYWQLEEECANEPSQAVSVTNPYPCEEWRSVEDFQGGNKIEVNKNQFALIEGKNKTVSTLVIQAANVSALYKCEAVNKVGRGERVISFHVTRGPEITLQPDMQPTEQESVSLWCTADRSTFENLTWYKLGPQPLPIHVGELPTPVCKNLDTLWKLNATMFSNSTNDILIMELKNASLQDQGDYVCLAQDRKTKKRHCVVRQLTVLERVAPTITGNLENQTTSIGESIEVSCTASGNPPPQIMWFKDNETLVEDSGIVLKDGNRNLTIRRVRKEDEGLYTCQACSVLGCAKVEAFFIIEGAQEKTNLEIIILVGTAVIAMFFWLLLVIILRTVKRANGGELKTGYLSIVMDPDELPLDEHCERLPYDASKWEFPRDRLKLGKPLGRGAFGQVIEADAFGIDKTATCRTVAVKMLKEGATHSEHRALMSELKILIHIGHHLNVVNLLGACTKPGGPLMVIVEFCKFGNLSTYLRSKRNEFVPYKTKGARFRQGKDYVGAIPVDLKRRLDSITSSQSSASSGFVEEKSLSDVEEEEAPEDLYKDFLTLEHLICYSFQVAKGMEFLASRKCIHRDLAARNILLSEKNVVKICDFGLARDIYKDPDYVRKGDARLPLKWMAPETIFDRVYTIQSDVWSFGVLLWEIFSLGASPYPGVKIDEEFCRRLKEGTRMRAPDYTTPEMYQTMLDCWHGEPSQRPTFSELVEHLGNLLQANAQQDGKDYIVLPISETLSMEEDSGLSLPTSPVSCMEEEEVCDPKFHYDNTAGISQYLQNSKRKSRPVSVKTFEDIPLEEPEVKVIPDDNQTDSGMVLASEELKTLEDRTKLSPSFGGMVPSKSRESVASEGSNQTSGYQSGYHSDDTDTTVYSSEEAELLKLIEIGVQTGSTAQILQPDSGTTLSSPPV
Assay [1] has as its system WI-38 normal human lung fibroblast cells. As to the kind of experiment: MTT cytotoxicity on normal fibroblast cell line. The format is cell-based. The note with it: WI-38, read-out: IC50 WI-38.
In assay [2] the test system is HEPG-2, HCT-116 and MCF-7 cell lines. As to the kind of experiment: MTT anti-tumor screening, values over the cancer cell line panel. The assay is classed as cell-based. The following applies: Homo sapiens, read-out: IC50 range over the cancer cell lines.
The subject of assay [3] is HEPG-2 hepatocellular carcinoma cells. In words: MTT in vitro anti-tumor screening. The format is cell-based. The note with it: Homo sapiens, HepG2, read-out: IC50 HEPG-2.
The test system of assay [4] is MCF-7 breast cancer cells. In words: MTT in vitro anti-tumor screening. The assay is classed as cell-based, human. The following applies: read-out: IC50 MCF-7, mean of three independent experiments ± SD.
The subject of the next assay is EGFR/VEGFR-2. As to the kind of experiment: EGFR/VEGFR-2 enzyme inhibition, both kinases stated together. The format is biochemical. The note with it: compared with the tested analogues (4).

EGFR, sequence (P00533 25-1210): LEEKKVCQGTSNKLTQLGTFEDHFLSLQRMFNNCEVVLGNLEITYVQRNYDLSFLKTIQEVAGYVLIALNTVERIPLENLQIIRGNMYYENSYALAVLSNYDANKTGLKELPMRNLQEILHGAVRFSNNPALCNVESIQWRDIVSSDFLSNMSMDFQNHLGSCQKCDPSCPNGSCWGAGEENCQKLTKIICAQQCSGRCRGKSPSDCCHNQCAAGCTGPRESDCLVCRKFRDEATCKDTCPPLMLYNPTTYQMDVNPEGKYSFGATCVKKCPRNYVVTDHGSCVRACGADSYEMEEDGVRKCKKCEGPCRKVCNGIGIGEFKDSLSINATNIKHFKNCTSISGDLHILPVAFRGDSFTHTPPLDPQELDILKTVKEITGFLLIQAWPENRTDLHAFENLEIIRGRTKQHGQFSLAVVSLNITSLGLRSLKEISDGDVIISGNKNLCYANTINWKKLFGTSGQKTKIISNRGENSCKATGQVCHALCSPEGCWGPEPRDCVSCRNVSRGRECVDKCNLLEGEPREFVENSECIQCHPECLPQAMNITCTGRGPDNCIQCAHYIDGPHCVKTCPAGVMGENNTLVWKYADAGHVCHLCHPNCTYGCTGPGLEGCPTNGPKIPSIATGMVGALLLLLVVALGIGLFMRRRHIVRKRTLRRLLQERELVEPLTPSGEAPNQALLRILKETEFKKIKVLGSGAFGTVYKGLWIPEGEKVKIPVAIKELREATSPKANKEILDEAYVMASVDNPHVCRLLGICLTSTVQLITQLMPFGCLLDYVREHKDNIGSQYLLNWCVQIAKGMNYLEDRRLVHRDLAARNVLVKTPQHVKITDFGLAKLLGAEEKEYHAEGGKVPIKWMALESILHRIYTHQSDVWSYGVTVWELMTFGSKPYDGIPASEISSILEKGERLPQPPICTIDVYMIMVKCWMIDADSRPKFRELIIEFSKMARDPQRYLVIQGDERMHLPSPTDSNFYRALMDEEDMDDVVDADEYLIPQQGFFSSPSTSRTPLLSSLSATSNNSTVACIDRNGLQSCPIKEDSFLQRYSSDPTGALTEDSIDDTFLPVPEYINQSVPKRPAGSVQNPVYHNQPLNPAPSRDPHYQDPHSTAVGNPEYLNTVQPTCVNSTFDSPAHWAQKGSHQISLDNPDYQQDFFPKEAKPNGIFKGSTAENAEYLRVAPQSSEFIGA

For the compound `Cc1ccc(-n2c(SCC(=O)NNC(=O)Nc3ccccc3)nc3ccccc3c2=O)cc1` [Compound 4, 2-(2-((4-Oxo-3-(p-tolyl)-3,4-dihydroquinazolin-2-yl)thio)acetyl)-N-phenylhydrazinecarboxamide], the IC50 at EGFR was 0.049 ± 0.002 µM; against VEGFR-2, 0.054 ± 0.002 µM; in assay [1], 45.6 ± 2.4 µM; in assay [2], 1.5 to 5.86 µM; in assay [3] it was 3.92 ± 0.2 µM. Besides, the “Cell cycle distribution G2-M” value in the assay with HCT-116 cells (at IC50 concentration, 24 h, control 19.54%) was found to be 8.65%. In the assay with HCT-116 cells (at IC50 concentration, 24 h, control 36.53%), the “Cell cycle distribution S” value is recorded as 36.18%. Moreover, the “Cell cycle distribution G0–G1” value in the assay on HCT-116 cells (at IC50 concentration, 24 h, control 43.93%) worked out at 55.17%. In addition, in the assay on HCT-116 cells (flow cytometry), the “cell cycle arrest phase” value was “G1 phase”.

For the compound `Cc1ccc(-n2c(SCC(=O)NNC(=O)Nc3ccc(F)cc3)nc3ccccc3c2=O)cc1` [Compound 5, N-(4-Fluorophenyl)-2-(2-((4-oxo-3-(p-tolyl)-3,4-dihydroquinazolin-2-yl)thio)acetyl)hydrazinecarboxamide], the IC50 was over 100 µM in assay [1] and 58.9 ± 3.4 µM in assay [3].

As to `Cc1ccc(-n2c(SCC(=O)NNC(=O)Nc3ccc(Cl)cc3)nc3ccccc3c2=O)cc1` [Compound 6, N-(4-Chlorophenyl)-2-(2-((4-oxo-3-(p-tolyl)-3,4-dihydroquinazolin-2-yl)thio)acetyl)hydrazinecarboxamide], the IC50 in assay [1] amounted to 66.2 ± 3.9 µM; in assay [3], 14.2 ± 1.2 µM.

Turning to `Cc1ccc(NC(=O)NNC(=O)CSc2nc3ccccc3c(=O)n2-c2ccc(C)cc2)cc1` [Compound 7, 2-(2-((4-Oxo-3-(p-tolyl)-3,4-dihydroquinazolin-2-yl)thio)acetyl)-N-(p-tolyl)hydrazinecarboxamide], the IC50 in assay [1] is over 100 µM; in assay [3] it was 76.4 ± 4.3 µM.

With `COc1ccc(NC(=O)NNC(=O)CSc2nc3ccccc3c(=O)n2-c2ccc(C)cc2)cc1` [Compound 8, N-(4-Methoxyphenyl)-2-(2-((4-oxo-3-(p-tolyl)-3,4-dihydroquinazolin-2-yl)thio)acetyl)hydrazinecarboxamide], the IC50 in assay [1] was 31.8 ± 2.2 µM; in assay [3], over 100 µM.

Turning to `Cc1ccc(-n2c(SCC(=O)NNC(=O)Nc3c(C)cccc3C)nc3ccccc3c2=O)cc1` [Compound 9, N-(2,6-Dimethylphenyl)-2-(2-((4-oxo-3-(p-tolyl)-3,4-dihydroquinazolin-2-yl)thio)acetyl)hydrazinecarboxamide], the figures for the half-maximal inhibitory concentration (IC50) in assay [1] and in assay [3] were 62.2 ± 3.5 µM and 53.1 ± 3 µM, respectively.

In the case of `Cc1ccc(-n2c(SCC(=O)NNC(=O)Nc3ccc(C(F)(F)F)cc3Cl)nc3ccccc3c2=O)cc1` [Compound 10, N-(2-Chloro-4-(trifluoromethyl)phenyl)-2-(2-((4-oxo-3-(p-tolyl)-3,4-dihydroquinazolin-2-yl)thio)acetyl)hydrazinecarboxamide], the IC50 in assay [1] stood at 86.9 ± 4.4 µM; in assay [3], 49.6 ± 2.7 µM.

As to `Cc1ccc(-n2c(SCC(=O)NNC(=O)NCc3ccccc3)nc3ccccc3c2=O)cc1` [Compound 11, N-Benzyl-2-(2-((4-oxo-3-(p-tolyl)-3,4-dihydroquinazolin-2-yl)thio)acetyl)hydrazinecarboxamide], the IC50 turned out to be 0.117 ± 0.005 µM against EGFR, 0.156 ± 0.007 µM against VEGFR-2, 54.1 ± 3 µM in assay [1] and 8.1 ± 0.6 µM in assay [3].

Turning to `O=C(CSc1nc2ccccc2c(=O)n1-c1ccc(Cl)cc1)NNC(=O)Nc1ccccc1` [Compound 12, 2-(2-((3-(4-Chlorophenyl)-4-oxo-3,4-dihydroquinazolin-2-yl)thio)acetyl)-N-phenylhydrazinecarboxamide], the IC50 worked out at 75.5 ± 4 µM in assay [1], 12.9 ± 1 µM in assay [4] and 19.5 ± 1.3 µM in assay [3].

With `O=C(CSc1nc2ccccc2c(=O)n1-c1ccc(Cl)cc1)NNC(=O)Nc1ccc(F)cc1` [Compound 13, 2-(2-((3-(4-Chlorophenyl)-4-oxo-3,4-dihydroquinazolin-2-yl)thio)acetyl)-N-(4-fluorophenyl)hydrazinecarboxamide], the IC50 is 47.5 ± 2.6 µM in assay [1] and 63.5 ± 3.7 µM in assay [3].

Regarding `O=C(CSc1nc2ccccc2c(=O)n1-c1ccc(Cl)cc1)NNC(=O)Nc1ccc(Cl)cc1` [Compound 14, N-(4-Chlorophenyl)-2-(2-((3-(4-chlorophenyl)-4-oxo-3,4-dihydroquinazolin-2-yl)thio)acetyl)hydrazinecarboxamide], the IC50 in assay [1] is 16.7 ± 1.4 µM; in assay [3], 29.8 ± 1.8 µM.

On to `Cc1ccc(NC(=O)NNC(=O)CSc2nc3ccccc3c(=O)n2-c2ccc(Cl)cc2)cc1` [Compound 15, 2-(2-((3-(4-Chlorophenyl)-4-oxo-3,4-dihydroquinazolin-2-yl)thio)acetyl)-N-(p-tolyl)hydrazinecarboxamide], for which the IC50 in assay [1] was 43.2 ± 2.5 µM; in assay [3], 68.6 ± 3.9 µM.

As for `COc1ccc(NC(=O)NNC(=O)CSc2nc3ccccc3c(=O)n2-c2ccc(Cl)cc2)cc1` [Compound 16, 2-(2-((3-(4-Chlorophenyl)-4-oxo-3,4-dihydroquinazolin-2-yl)thio)acetyl)-N-(4-methoxyphenyl)hydrazinecarboxamide], the IC50 stood at 17.8 ± 1.3 µM in assay [1] and 46.6 ± 2.6 µM in assay [3].

On to `Cc1cccc(C)c1NC(=O)NNC(=O)CSc1nc2ccccc2c(=O)n1-c1ccc(Cl)cc1` [Compound 17, 2-(2-((3-(4-Chlorophenyl)-4-oxo-3,4-dihydroquinazolin-2-yl)thio)acetyl)-N-(2,6-dimethylphenyl)hydrazinecarboxamide], for which the IC50 was 89.4 ± 4.7 µM in assay [1] and 22.4 ± 1.5 µM in assay [3].

For `O=C(CSc1nc2ccccc2c(=O)n1-c1ccc(Cl)cc1)NNC(=O)Nc1ccc(C(F)(F)F)cc1Cl` [Compound 18, N-(2-Chloro-4-(trifluoromethyl)phenyl)-2-(2-((3-(4-chlorophenyl)-4-oxo-3,4-dihydroquinazolin-2-yl)thio)acetyl)hydrazinecarboxamide], the values for the IC50 in assay [1] and in assay [3] were 84.4 ± 4.2 µM and 34.6 ± 2 µM, respectively.

On to `O=C(CSc1nc2ccccc2c(=O)n1-c1ccc(Cl)cc1)NNC(=O)NCc1ccccc1` [Compound 19, N-Benzyl-2-(2-((3-(4-chlorophenyl)-4-oxo-3,4-dihydroquinazolin-2-yl)thio)acetyl)hydrazinecarboxamide], for which the IC50 is over 100 µM in assay [1] and 73.5 ± 4.2 µM in assay [3].

In the case of `COc1ccc(-n2c(SCC(=O)NNC(=O)Nc3ccccc3)nc3ccccc3c2=O)cc1` [Compound 20, 2-(2-((3-(4-Methoxyphenyl)-4-oxo-3,4-dihydroquinazolin-2-yl)thio)acetyl)-N-phenylhydrazinecarboxamide], the IC50 against EGFR was 0.362 ± 0.014 µM; at VEGFR-2 it was 0.474 ± 0.02 µM; in assay [1], 42.9 ± 2.6 µM; in assay [2], 4.42 to 6.39 µM; in assay [3], 5.17 ± 0.4 µM. In the assay on EGFR/VEGFR-2, the “fold decrease in binding affinity (EGFR and VEGFR-2)” value is recorded as 9–10 fold.

Consider `COc1ccc(-n2c(SCC(=O)NNC(=O)Nc3ccc(F)cc3)nc3ccccc3c2=O)cc1` [Compound 21, N-(4-Fluorophenyl)-2-(2-((3-(4-methoxyphenyl)-4-oxo-3,4-dihydroquinazolin-2-yl)thio)acetyl)hydrazinecarboxamide], for which the results for the IC50 in assay [1] and in assay [3] were 27.6 ± 1.9 µM and 11.5 ± 0.9 µM, respectively.

Consider `COc1ccc(-n2c(SCC(=O)NNC(=O)Nc3ccc(Cl)cc3)nc3ccccc3c2=O)cc1` [Compound 22, N-(4-Chlorophenyl)-2-(2-((3-(4-methoxyphenyl)-4-oxo-3,4-dihydroquinazolin-2-yl)thio)acetyl)hydrazinecarboxamide], for which the IC50 is 15.5 ± 1.2 µM in assay [1] and 37.8 ± 2.1 µM in assay [3].

Regarding `COc1ccc(-n2c(SCC(=O)NNC(=O)Nc3ccc(C)cc3)nc3ccccc3c2=O)cc1` [Compound 23, 2-(2-((3-(4-Methoxyphenyl)-4-oxo-3,4-dihydroquinazolin-2-yl)thio)acetyl)-N-(p-tolyl)hydrazinecarboxamide], the concentration for half-maximal inhibition (IC50) in assay [1] was 63.9 ± 3.7 µM; in assay [3] it was 41.3 ± 2.4 µM.

For `COc1ccc(NC(=O)NNC(=O)CSc2nc3ccccc3c(=O)n2-c2ccc(OC)cc2)cc1` [Compound 24, N-(4-Methoxyphenyl)-2-(2-((3-(4-methoxyphenyl)-4-oxo-3,4-dihydroquinazolin-2-yl)thio)acetyl)hydrazinecarboxamide], the IC50 was 71.4 ± 3.8 µM in assay [1] and over 100 µM in assay [3].

For `COc1ccc(-n2c(SCC(=O)NNC(=O)Nc3c(C)cccc3C)nc3ccccc3c2=O)cc1` [Compound 25, N-(2,6-Dimethylphenyl)-2-(2-((3-(4-methoxyphenyl)-4-oxo-3,4-dihydroquinazolin-2-yl)thio)acetyl)hydrazinecarboxamide], the IC50 came to 56.4 ± 3.3 µM in assay [1] and 83.6 ± 4.5 µM in assay [3].

`COc1ccc(-n2c(SCC(=O)NNC(=O)Nc3ccc(C(F)(F)F)cc3Cl)nc3ccccc3c2=O)cc1` [Compound 26, N-(2-Chloro-4-(trifluoromethyl)phenyl)-2-(2-((3-(4-methoxyphenyl)-4-oxo-3,4-dihydroquinazolin-2-yl)thio)acetyl)hydrazinecarboxamide]: the IC50 in assay [1] was determined as 30.2 ± 2.1 µM; in assay [3] it was 72.8 ± 4 µM.

Consider `COc1ccc(-n2c(SCC(=O)NNC(=O)NCc3ccccc3)nc3ccccc3c2=O)cc1` [Compound 27, N-Benzyl-2-(2-((3-(4-methoxyphenyl)-4-oxo-3,4-dihydroquinazolin-2-yl)thio)acetyl)hydrazinecarboxamide], for which the IC50 in assay [1] was over 100 µM; in assay [3] it was 87.3 ± 4.6 µM.
